Experimental data from PMC7825188 (CPT: Pharmacometrics & Systems Pharmacology, 2020).
Where two headings read alike, the source gives them in different places.

Legend:
[1] = format: in vivo, human; details: MBCT102
Method in brief: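 Healthy men (18–65 y, BMI 18–30, nonsmokers) completed two periods ≥14 days apart. Period 1 was a single oral 14 mg dose (2 × 7 mg capsules). In period 2, azithromycin 500 mg was given daily on days −1 to 2, with acumapimod on day 1. Plasma (K2EDTA) was sampled predose to 168 h, plus 336 h in period 2, and assayed by LC-MS/MS (1.0–1,000 ng/mL). Noncompartmental Cmax and AUCs were ln-transformed and analysed by ANOVA, giving GMR with 90% CI.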

[2] = format: in vivo, human; details: MBCT103
Method in brief: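 Healthy men received period 1 as in the azithromycin study (single 14 mg oral dose). In period 2, itraconazole oral solution 200 mg was given once daily on days 1–14, with a single acumapimod dose on day 7, 2 h post-itraconazole. Washout was ≥16 days. Plasma was sampled predose to 192 h and assayed by LC-MS/MS. Noncompartmental Cmax and AUCs were ln-transformed and analysed by ANOVA, giving GMR with 90% CI.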

[3] = Study MBCT102: safety and tolerability; format: in vivo, human
Method in brief: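 AEs and SAEs were recorded from check-in on day −1 until the post-study physical examination (day 15). TEAEs were AEs that were new after treatment or worsened in intensity or frequency. Intensity was graded mild, moderate or severe.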

[4] = Study MBCT103: safety and tolerability; format: in vivo, human
Method in brief: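 AEs and SAEs were recorded from check-in on day −1 until a follow-up call 14 days after the last acumapimod dose. TEAEs were AEs that were new after treatment or worsened in intensity or frequency. Intensity was graded mild, moderate or severe. The safety set comprised all subjects receiving ≥1 acumapimod dose.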

Human mass balance study = format: in vivo; details: assigned to biliary clearance (Model 1) or unabsorbed drug (Model 2)
P‐glycoprotein (P‐gp) = P‐glycoprotein (P‐gp) (Homo sapiens, UniProt P08183); test: P-gp substrate status of acumapimod; format: in vitro ADME
Chain of P‐glycoprotein (P‐gp) (P08183 whole entry): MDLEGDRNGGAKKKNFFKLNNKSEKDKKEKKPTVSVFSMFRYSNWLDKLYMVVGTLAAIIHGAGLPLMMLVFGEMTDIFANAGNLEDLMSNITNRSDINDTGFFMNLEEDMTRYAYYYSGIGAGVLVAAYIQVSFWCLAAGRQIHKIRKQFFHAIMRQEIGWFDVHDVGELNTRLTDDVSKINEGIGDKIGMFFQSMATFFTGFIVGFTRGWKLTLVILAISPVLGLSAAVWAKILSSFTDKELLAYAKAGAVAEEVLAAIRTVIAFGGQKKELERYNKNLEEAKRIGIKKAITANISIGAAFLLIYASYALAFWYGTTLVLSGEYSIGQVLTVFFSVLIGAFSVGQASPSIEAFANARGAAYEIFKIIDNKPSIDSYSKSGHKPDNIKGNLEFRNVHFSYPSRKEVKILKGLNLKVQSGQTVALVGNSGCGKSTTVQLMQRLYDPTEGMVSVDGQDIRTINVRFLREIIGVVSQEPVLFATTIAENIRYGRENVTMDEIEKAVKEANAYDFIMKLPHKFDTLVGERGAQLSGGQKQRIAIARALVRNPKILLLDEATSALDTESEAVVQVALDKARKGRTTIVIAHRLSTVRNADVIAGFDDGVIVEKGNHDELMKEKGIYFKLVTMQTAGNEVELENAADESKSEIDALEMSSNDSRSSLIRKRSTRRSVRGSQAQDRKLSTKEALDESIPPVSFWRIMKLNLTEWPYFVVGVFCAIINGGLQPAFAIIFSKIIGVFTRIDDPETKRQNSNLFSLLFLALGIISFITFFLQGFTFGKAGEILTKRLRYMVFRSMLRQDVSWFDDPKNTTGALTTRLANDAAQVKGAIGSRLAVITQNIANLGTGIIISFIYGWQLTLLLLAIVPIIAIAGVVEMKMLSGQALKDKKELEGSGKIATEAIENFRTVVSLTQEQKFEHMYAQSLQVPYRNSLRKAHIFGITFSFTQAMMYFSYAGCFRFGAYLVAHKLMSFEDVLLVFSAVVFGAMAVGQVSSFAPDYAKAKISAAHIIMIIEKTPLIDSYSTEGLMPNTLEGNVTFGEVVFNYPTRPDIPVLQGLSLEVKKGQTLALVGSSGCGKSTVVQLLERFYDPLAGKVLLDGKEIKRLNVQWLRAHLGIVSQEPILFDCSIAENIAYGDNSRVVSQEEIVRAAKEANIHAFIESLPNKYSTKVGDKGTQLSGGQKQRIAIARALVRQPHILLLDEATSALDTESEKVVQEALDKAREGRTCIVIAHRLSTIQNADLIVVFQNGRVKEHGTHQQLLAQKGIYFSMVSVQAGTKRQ

CYP3A4 = CYP3A4 (Homo sapiens, UniProt P08684); test: In vitro CYP phenotyping of acumapimod; format: in vitro ADME; details: both models; based on in vitro phenotyping data
Chain of CYP3A4 (P08684 whole entry): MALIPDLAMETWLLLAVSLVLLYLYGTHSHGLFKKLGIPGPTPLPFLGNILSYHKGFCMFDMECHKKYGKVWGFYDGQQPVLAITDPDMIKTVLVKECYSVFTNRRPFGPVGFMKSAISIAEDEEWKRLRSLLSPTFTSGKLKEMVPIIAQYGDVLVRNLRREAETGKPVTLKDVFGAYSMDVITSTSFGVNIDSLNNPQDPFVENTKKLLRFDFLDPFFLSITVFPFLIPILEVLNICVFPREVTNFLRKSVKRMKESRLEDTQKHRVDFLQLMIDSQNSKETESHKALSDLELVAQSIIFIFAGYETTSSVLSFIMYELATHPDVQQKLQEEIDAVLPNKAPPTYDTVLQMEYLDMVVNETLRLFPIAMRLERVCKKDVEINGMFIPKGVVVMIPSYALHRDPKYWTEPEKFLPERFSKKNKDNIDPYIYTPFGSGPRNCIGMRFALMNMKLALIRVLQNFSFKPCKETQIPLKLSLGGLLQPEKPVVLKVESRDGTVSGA

[5] = acumapimod + azithromycin relative to acumapimod alone
[6] = azithromycin, upper 90% CI of GMR
[7] = with azithromycin vs. acumapimod alone
[8] = acumapimod + itraconazole vs. acumapimod alone
[9] = itraconazole, upper 90% CI of GMR
[10] = with itraconazole relative to acumapimod alone

Cc1ccc(C(=O)NC2CC2)cc1-n1ncc(C(=O)c2cccc(C#N)c2)c1N [acumapimod]
AUC0–t ratio (adjusted GMR) [1, 5]: 105.65% | AUC0–∞ ratio (adjusted GMR) [1, 5]: 104.32% | Cmax ratio (adjusted GMR) [1, 5]: 106.34% | upper limit of the interaction, AUC0–t [1, 6]: 112% | upper limit of the interaction, AUC0–∞ [1, 6]: 110% | upper limit of the interaction, Cmax [1, 6]: 115% | increase of geometric mean AUC0–∞ [1, 7]: 4.3% | increase of geometric mean Cmax [1, 7]: 6.3% | AUC0–t ratio (adjusted GMR) [2, 8]: 110.09% | AUC0–∞ ratio (adjusted GMR) [2, 8]: 110.22% | Cmax ratio (adjusted GMR) [2, 8]: 99.44% | upper limit of interaction, AUC0–t [2, 9]: 120% | upper limit of interaction, AUC0–∞ [2, 9]: 120% | upper limit of interaction, Cmax [2, 9]: 109% | change in Cmax [2, 10]: no change | increase of geometric mean AUC0–t [2, 10]: 10% | increase of geometric mean AUC0–∞ [2, 10]: 10% | SAEs or deaths [3]: No SAEs or deaths were reported | safety laboratory, vital signs, electrocardiogram, physical examination [3]: No clinically relevant findings | subjects reporting TEAEs ([3]; 8 of 16 subjects, both periods): 50% | number of TEAEs, overall ([3]; 16 subjects, both periods): Fifteen | number of TEAEs ([3]; acumapimod alone (period 1)): 7 | number of TEAEs ([3]; acumapimod with azithromycin (period 2)): 8 | intensity of TEAEs ([3]; all TEAEs): mild or moderate | TEAE considered likely related to acumapimod ([3]; one TEAE, first exposure (acumapimod alone)): acneiform rash | deaths, SAEs, severe TEAEs [4]: No deaths, SAEs, or severe TEAEs were reported | treatment-related TEAEs [4]: No TEAEs were judged to be treatment related | vital signs, electrocardiogram, laboratory parameters [4]: No safety concerns were raised | subjects reporting TEAEs ([4]; 6 of 16 subjects, both periods): 37.5% | number of TEAEs, overall ([4]; 16 subjects, both periods): 10 | number of TEAEs ([4]; acumapimod and itraconazole (period 2)): 8 | liver function tests and central nervous system AEs ([4]; co‐administration of acumapimod and itraconazole): no clinically meaningful changes | dose recovered in the feces (Human mass balance study): 33.9% | P-gp substrate status (P‐glycoprotein (P‐gp)): substrate of P‐glycoprotein (P‐gp) | share of CYP‐mediated metabolism assigned to CYP3A4 (CYP3A4): 97.8%
